Compound activity (PubChem)
The list is not random: actives were taken first. Their share in the collection is about 2.5%.
GSTO1 counter: GSTO1 inhibition, counter-screen for RBBP9 inhibitors; P78417; recombinant GSTO1, activity-based probe fluorescence polarization; inhibition, % at 5.96 µM; 300,000 tested, 1.1% active; AID 1974;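 active = inhibition above the campaign mean inhibition plus 3 SD, cut at about 35% in these data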
PAD4 inh: PAD4 (human) enzyme inhibition. recombinant PAD4, RCA probe fluorescence polarization. Q9UM07. inhibition, % at 6.36 µM. 330,000 tested, 0.41% active;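 active = percent inhibition above a cutoff equal to the mean of all tested compounds plus 3 SD, cut at about 15% in these data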
PRMT1 inh: PRMT1 (human) inhibition, primary screen; Q99873; recombinant PRMT1, activity-based probe fluorescence polarization; inhibition, % at 2.79 µM; 370,000 tested, 1.3% active; AID 652257;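 active = inhibition above about 21% made by adding two undisclosed values, limit read from the data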
E coli Lon inh: E. coli protease La inhibition; inhibition, % at 7.94 µM; 360,000 tested, 0.42% active; purified E. coli Lon protease, fluorescence polarization; AID 602123; in the data active = inhibition above about 13%, passing the limit was not always enough
TDP2 inh: blocks human TDP2 phosphodiesterase activity. O95551. recombinant TDP2, T5PNP hydrolysis, p-nitrophenol absorbance 415 nm. inhibition, % at 12.8 µM. 370,000 tested, 0.34% active. AID 720702;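 active = inhibition above the mean of all tested compounds plus 3 SD, set per campaign, cut at about 25% in these data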
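Material: recombinant human TDP2; quantity: TDP2 enzyme at 120 nM final; medium: Tris-HCl pH 7.5 with MgCl2; compound: single concentration, 12.8 µM nominal, with 1% DMSO; incubation: 2 h enzyme incubation at 37 °C; signal: epi absorbance; measure: percent inhibition; benchmarks: high control without enzyme, low control DMSO plus TDP2; repeats: singlicate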
PRMT1 inh conf: PRMT1 (human) inhibition, FP confirmation. shares compounds with PRMT1 inh. recombinant His-PRMT1, activity-based probe fluorescence polarization. inhibition, % at 2.79 µM. 3,300 tested, 42% active. AID 687036;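 active = mean inhibition across replicates above the hit cutoff derived for the earlier primary screen, cut at about 22% in these data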
Numbers stand for hits; i = inactive; nt = not tested or not shown.

SMILES	GSTO1 counter	PAD4 inh	PRMT1 inh	E coli Lon inh	TDP2 inh	PRMT1 inh conf
CC(=NNC(=S)N(Cc1ccccn1)Cc1ccccn1)c1cnccn1	nt	nt	i	i	i	nt
O=S(=O)(/C=C/C=C/S(=O)(=O)c1ccccc1)c1ccccc1	nt	nt	25	i	i	28
CC(=O)c1ccc(NC(=O)C(C)Sc2nnc(C3CCCCC3)o2)cc1 (centres undefined)	i	i	i	nt	i	nt
COc1cc(C(=O)NCc2nnc(SCC(=O)Nc3nccs3)o2)cc(OC)c1OC	i	i	i	i	i	nt
CSc1ccc(-c2csc(N3CCC(C(N)=O)CC3)n2)cc1	nt	nt	i	nt	i	nt
CCOC(=O)C1=C(C)Nc2ccccc2S1	i	i	31	i	i	i
O=C(CC1SC(=O)N(c2ccccc2)C1=O)Nc1ccc(Cl)cc1 (centres undefined)	i	i	26	i	i	92
COC(=O)CC1=NN(c2ccc(OC)cc2)C(=O)C1	i	i	i	i	i	nt
CCOC(=O)C1CSc2[nH]c(=O)sc2C1c1ccccc1 (centres undefined)	i	i	31	i	i	i
CC(=O)OCCCNc1cc(SCc2ccco2)c2nonc2c1[N+](=O)[O-]	i	i	54.0	i	i	i
Clc1cccc(Cc2c(-c3ccco3)nc3c4ccccc4ccn23)c1	nt	nt	25	i	i	i
COc1ccc(N=C2NC(=O)/C(=C/c3ccco3)S2)cc1	i	i	i	i	i	nt
O=C(CSc1ccccc1)NCc1ccco1	i	i	i	i	i	nt
CCOC(=O)N1C(=O)C[C@](Sc2ccc(OC)cc2)(C(=O)N2CCN(C(C)=O)CC2)[C@H]1c1ccc(OC)cc1	nt	nt	54	nt	i	46
COc1ccc(NC(=O)C2C3C=CC(O3)C2C(=O)O)cc1 (centres undefined)	i	i	36.0	i	i	i
O=C1S/C(=C\C=C\c2ccco2)C(=O)N1c1ccc(O)cc1	i	i	31.4	i	i	i
O=C(Nc1ccccn1)c1sc2cc([N+](=O)[O-])ccc2c1Cl	i	i	i	i	i	nt
CN(NC(=S)Nc1ccc(OC(F)F)cc1)C(=S)Nc1ccc(OC(F)F)cc1	i	i	44.5	i	i	i
NC(=S)NN=C1c2cc(S(=O)(=O)N3CCOCC3)ccc2-c2ccc(S(=O)(=O)N3CCOCC3)cc21	i	i	30	i	i	i
O=C1ON=C(c2ccccc2)/C1=C\c1ccco1	i	i	i	i	i	nt
COc1ccc(Cl)cc1NC(=O)CSc1sc2c(O)cc(=O)[nH]c2c1C#N	i	i	29	i	i	i
COc1cccc(OC)c1C(=O)Nc1ccc(S(=O)(=O)Nc2ncccn2)cc1	i	i	i	i	i	nt
O=C(NCCc1ccccc1)C1COc2ccccc2O1 (centres undefined)	i	i	i	i	i	nt
COc1cc(/C=C/C(=O)O)cc(S(=O)(=O)Nc2ccc(F)cc2)c1OC	i	i	i	i	i	nt
COc1cccc(C(NC(C)=O)c2nc(-c3ccc(N(C)C)cc3)cs2)c1 (centres undefined)	nt	nt	i	i	i	nt
SMILES	GSTO1 counter	PAD4 inh	PRMT1 inh	E coli Lon inh	TDP2 inh	PRMT1 inh conf
COc1cccc(-n2sc3c(c2=S)-c2cc(OC)ccc2NC3(C)C)c1	i	i	i	i	i	nt
CCC12OC(=N)C(C#N)(C1C)C(C#N)(C#N)C(c1ccccc1)O2 (centres undefined)	i	i	28	i	i	30
CCCCCCCCc1nc(=S)[nH][nH]1	i	i	27.1	i	i	36.6
O=C(O)c1cccc(-n2c(O)c(C=C3N=c4ccccc4=N3)sc2=S)c1	i	i	31	i	i	i
C[n+]1c2n(c3ccccc31)N=C(c1ccccc1)CS2	i	i	47.5	i	i	i
COc1ccc(/C=C/S(=O)(=O)NC2CCCC2)c(CNC(=O)OC(C)(C)C)c1	nt	nt	i	nt	i	nt
COc1ccc(/C=C2\SC(=S)N(C(Cc3ccccc3)C(=O)O)C2=O)cc1 (centres undefined)	nt	nt	i	i	i	nt
O=C(OCc1cn(Cc2ccc(Cl)cc2)nn1)N1CCOCC1	nt	nt	i	nt	i	nt
Cc1cccc(NC(=O)[C@H]2CC(=O)O[C@@H]2c2ccccc2)c1C	nt	nt	i	nt	i	nt
O=C(Nc1nccs1)C(Br)C(Br)c1ccccc1 (centres undefined)	i	i	65	i	i	59
